# Measurements pooled from the literature.
# Each line is one published result; the experiments were not run side by side.
# SIGMAR1: Sigma non-opioid intracellular receptor 1 (SIGMAR1, Homo sapiens, UniProt Q99720)
# BMX: Cytoplasmic tyrosine-protein kinase BMX (BMX, Homo sapiens, UniProt P51813)
# OPRK1: Kappa-type opioid receptor (OPRK1, Homo sapiens, UniProt P41145)
# SLC18A3: Vesicular acetylcholine transporter (SLC18A3, Homo sapiens, UniProt Q16572)
# HTR2A: 5-hydroxytryptamine receptor 2A (HTR2A, Homo sapiens, UniProt P28223)
Structure (SMILES),target,read-out,mode,method,setting,Ki
OCCOCCN1CCN(C(c2ccccc2)c2ccc(Cl)cc2)CC1 (stereo not shown),SIGMAR1,ligand displacement,,radioligand,,437 nM
[C-]#[O+],"cooS2 (Carboxydothermus hydrogenoformans, UniProt Q9F8A8)",enzyme activity,inhibitor,,,5400 nM
Cn1cc(-c2cc(F)cc(N3CCn4c(cc5c4CCCC5)C3=O)c2CO)cc(Nc2ccc(N3CCN(C4COC4)CC3)cn2)c1=O,BMX,enzyme activity,inhibitor,FRET,,83.2 nM
Cc1cc(O)cc(C)c1C[C@H](N)C(=O)N1CCc2ccc(Cc3cccc(N)c3)cc2C1,OPRK1,ligand displacement,,radioligand,cell membranes,28 nM
CCCC[C@@H](NC(=O)[C@@H](N)Cc1c(C)cc(O)cc1C)C(=O)NCC(=O)N[C@@H](Cc1ccc(F)cc1)C(=O)N(C)CCC[C@@]1(c2ccc(F)cc2)OCc2cc(C#N)ccc21,OPRK1,cell-free assay,,,,3 nM
"O=C(c1ccc(F)cc1)C1CCN(C2Cc3c(cccc3OCCF)CC2O)CC1 (single isomer, unassigned; (-))",SLC18A3,ligand displacement,,radioligand,,6.98 nM
CNC(=O)[C@H]1[Se][C@@H](n2cnc3c(NCc4cccc(Cl)c4)nc(Cl)nc32)[C@H](O)[C@@H]1O,"Adenosine receptor A2a (ADORA2A, Homo sapiens, UniProt P29274)",ligand displacement,,radioligand,cell membranes,~200 nM
CCCN1CCC[C@@H]2Cc3n[nH]cc3C[C@H]21,SLC18A3,ligand displacement,,radioligand,,> 1000 nM
CN(C)CCCC1(c2ccc(F)cc2)OCc2cc(C#N)ccc21 (stereo not shown),SIGMAR1,ligand displacement,,radioligand,,182 nM
Cn1cc(-c2cccc(N3CCc4c(sc5c4CC(C)(C)C5)C3=O)c2CO)cc(Nc2ccncn2)c1=O,BMX,enzyme activity,inhibitor,FRET,,> 3330 nM
Cc1nc2n(c(=O)c1CCN(C)CCc1c[nH]c3ccccc13)CCCC2,HTR2A,ligand displacement,,radioligand,cell membranes,237 nM
CN1CCN(CCc2ccc(Cl)c(Cl)c2)CC1,SIGMAR1,ligand displacement,,radioligand,,9.48 nM
Fc1ccc2c(C3CCCNC3)noc2c1 (racemic),HTR2A,ligand displacement,,radioligand,cell membranes,284 nM
CN(CCCN1c2ccccc2CCc2ccccc21)CC(=O)c1ccc(Cl)cc1,SIGMAR1,ligand displacement,,radioligand,,7090 nM
Cc1cccc(Cc2ccc3c(c2)CN(C(=O)[C@@H](N)Cc2c(C)cc(O)cc2C)CC3)c1,OPRK1,ligand displacement,,radioligand,cell membranes,2.7 nM
COc1cc2c(cc1OC)CN(CCc1ccc(NC(=O)c3cccc4c(=O)c5cccc(OC)c5[nH]c34)cc1)CC2,SIGMAR1,ligand displacement,,radioligand,,> 10000 nM
N[C@@H](C[C@]1(C(=O)O)C[C@H]2OC[C@@H](O)[C@@H](O)[C@H]2O1)C(=O)O,"Glutamate receptor ionotropic, kainate 2 (Grik2, Rattus norvegicus, UniProt P42260, Y443F)",ligand displacement,,radioligand,,895 nM
O=C(CN1CCC(CN2Cc3ccccc3C2=O)CC1)c1ccc(F)cc1,SIGMAR1,ligand displacement,,radioligand,,1740 nM
CCOC(=O)C(CC)(CCCSC)NC(=O)c1ccc(C2CC2)c(Cc2ccc(F)cc2)n1 (stereo not shown),"Cannabinoid receptor 1 (CNR1, Homo sapiens, UniProt P21554)",ligand displacement,,radioligand,cell membranes,8.5 nM
